Our source for the inhibition and residual activity values is ChEMBL document CHEMBL5705888, “Substrate specificity and inhibitors of LRRK2, a protein kinase mutated in Parkinson's disease” (Biochem J, 2009).

Test [1] has as its target T1, Dual specificity protein kinase TTK (Homo sapiens) (UniProt P33981).
T1 sequence (whole entry): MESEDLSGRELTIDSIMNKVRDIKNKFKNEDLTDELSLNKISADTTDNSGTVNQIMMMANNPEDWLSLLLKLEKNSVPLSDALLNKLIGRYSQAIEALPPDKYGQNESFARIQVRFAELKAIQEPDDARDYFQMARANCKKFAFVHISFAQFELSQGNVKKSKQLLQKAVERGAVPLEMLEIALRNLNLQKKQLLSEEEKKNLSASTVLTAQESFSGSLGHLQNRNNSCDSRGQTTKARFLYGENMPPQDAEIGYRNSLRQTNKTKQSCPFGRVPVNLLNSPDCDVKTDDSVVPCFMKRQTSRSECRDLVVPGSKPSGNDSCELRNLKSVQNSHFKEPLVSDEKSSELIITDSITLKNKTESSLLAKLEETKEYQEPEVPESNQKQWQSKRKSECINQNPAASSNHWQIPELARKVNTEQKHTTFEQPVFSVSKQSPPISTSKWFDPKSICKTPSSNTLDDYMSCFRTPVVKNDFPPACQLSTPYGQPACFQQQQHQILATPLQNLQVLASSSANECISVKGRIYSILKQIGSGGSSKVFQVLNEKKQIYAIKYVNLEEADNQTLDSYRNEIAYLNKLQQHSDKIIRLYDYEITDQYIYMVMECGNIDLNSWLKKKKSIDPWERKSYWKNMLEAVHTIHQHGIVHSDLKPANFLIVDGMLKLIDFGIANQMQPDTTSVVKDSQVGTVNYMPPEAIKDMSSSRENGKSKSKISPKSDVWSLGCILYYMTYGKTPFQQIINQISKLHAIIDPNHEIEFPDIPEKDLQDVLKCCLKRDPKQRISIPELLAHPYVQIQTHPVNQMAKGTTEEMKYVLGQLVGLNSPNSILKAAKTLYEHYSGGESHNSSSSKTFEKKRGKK
In words: Inhibition of TTK (unknown origin) at 10 uM incubated for 30 mins in presence of [gamma-33P]ATP by multidrop micro reagent based assay relative to control. The procedure, abridged: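 Single-concentration screen across a panel of 85 protein kinases. Activity is expressed as a percentage of control incubations run without inhibitor.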

Test [2] addresses Serine/threonine-protein kinase Nek6 (Homo sapiens) (UniProt Q9HC98). Put plainly: Residual activity of NEK6 (unknown origin) at 10 uM incubated for 30 mins in presence of [gamma-33P]ATP by multidrop micro reagent based assay relative to control.
Test [3] deals with Mitogen-activated protein kinase 8 (Homo sapiens) (UniProt P45983). In words: Inhibition of JNK1 (unknown origin) at 10 uM incubated for 30 mins in presence of [gamma-33P]ATP by multidrop micro reagent based assay relative to control; values are per cent of control.
Chain of Mitogen-activated protein kinase 8 (Homo sapiens) (P45983 whole entry): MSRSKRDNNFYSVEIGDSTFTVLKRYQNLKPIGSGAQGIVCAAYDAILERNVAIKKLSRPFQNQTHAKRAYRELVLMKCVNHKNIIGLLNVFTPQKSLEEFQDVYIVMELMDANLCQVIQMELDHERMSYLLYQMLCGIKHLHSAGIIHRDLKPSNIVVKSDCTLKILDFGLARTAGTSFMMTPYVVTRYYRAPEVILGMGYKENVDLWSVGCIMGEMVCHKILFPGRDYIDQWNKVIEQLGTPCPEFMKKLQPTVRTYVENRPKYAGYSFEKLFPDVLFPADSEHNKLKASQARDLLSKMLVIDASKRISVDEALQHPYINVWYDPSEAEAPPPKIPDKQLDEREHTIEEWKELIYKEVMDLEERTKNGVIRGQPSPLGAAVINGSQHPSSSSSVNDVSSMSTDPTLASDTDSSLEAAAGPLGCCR
For test [4], the target named is Mitogen-activated protein kinase kinase kinase 9 (Homo sapiens) (UniProt P80192). In words: Inhibition of MLK1 (unknown origin) at 10 uM incubated for 30 mins in presence of [gamma-33P]ATP by multidrop micro reagent based assay relative to control; values are per cent of control.
Chain of Mitogen-activated protein kinase kinase kinase 9 (Homo sapiens) (P80192 whole entry, looked up): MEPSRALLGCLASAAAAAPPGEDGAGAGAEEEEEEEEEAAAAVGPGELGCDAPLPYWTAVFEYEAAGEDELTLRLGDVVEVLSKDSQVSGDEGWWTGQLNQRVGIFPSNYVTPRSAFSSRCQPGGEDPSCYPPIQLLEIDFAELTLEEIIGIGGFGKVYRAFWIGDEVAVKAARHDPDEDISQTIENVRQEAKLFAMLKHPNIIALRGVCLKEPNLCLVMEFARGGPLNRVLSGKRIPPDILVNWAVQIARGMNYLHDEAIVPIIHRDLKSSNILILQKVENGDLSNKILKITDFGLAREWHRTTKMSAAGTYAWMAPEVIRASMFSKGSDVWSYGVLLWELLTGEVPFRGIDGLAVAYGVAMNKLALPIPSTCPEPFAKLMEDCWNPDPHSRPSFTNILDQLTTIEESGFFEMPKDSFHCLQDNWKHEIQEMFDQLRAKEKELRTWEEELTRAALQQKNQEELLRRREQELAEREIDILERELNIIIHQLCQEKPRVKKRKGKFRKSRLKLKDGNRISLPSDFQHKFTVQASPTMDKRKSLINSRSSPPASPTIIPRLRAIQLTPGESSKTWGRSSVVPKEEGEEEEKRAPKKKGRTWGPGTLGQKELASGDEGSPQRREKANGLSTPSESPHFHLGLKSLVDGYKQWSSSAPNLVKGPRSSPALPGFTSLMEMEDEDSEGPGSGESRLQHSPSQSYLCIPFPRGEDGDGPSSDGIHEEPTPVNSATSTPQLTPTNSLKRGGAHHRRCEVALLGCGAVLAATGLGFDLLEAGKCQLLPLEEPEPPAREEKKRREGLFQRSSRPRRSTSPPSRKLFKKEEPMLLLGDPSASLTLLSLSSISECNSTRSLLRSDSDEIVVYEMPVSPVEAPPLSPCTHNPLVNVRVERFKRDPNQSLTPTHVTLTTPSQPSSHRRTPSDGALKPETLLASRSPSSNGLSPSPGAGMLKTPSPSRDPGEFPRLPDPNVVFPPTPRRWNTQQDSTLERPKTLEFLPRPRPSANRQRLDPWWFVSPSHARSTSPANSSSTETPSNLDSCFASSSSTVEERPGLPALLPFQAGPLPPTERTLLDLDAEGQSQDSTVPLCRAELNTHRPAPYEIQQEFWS
The target of test [5] is T2, Serine/threonine-protein kinase STK11 (Homo sapiens) (UniProt Q15831).
T2 sequence (whole entry): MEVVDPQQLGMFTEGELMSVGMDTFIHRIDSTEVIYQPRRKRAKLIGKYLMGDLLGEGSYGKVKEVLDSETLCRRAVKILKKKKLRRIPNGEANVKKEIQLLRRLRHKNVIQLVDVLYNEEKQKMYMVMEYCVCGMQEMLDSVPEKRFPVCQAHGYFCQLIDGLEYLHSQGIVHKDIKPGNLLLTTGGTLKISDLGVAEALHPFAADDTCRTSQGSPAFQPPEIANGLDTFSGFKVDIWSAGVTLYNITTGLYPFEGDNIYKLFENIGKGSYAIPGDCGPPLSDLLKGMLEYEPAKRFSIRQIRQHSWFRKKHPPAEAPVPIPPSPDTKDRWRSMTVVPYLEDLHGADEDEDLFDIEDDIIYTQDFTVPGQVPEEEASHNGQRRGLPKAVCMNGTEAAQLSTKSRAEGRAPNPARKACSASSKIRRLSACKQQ
Put plainly: Inhibition of LKB1 (unknown origin) at 10 uM incubated for 30 mins in presence of [gamma-33P]ATP by multidrop micro reagent based assay relative to control; values are per cent of control.

Test [6] concerns the target T3, Protein kinase C zeta type (Homo sapiens) (UniProt Q05513).
T3 sequence (whole entry): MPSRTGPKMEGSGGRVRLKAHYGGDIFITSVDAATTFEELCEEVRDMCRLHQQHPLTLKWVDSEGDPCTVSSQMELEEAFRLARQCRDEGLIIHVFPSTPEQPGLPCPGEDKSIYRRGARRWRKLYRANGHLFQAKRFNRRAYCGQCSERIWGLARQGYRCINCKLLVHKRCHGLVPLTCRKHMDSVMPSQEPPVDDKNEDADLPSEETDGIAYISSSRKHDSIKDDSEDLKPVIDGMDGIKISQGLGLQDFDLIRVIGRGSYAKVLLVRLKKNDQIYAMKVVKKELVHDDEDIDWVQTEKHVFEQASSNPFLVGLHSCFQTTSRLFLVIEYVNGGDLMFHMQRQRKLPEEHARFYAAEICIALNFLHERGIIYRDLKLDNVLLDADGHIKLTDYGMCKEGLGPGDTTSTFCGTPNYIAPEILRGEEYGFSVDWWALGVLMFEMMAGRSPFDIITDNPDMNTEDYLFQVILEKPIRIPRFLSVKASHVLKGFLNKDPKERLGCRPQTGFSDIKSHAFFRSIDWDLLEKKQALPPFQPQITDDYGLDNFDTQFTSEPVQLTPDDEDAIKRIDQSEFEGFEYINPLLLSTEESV
In words: Inhibition of PKCzeta (unknown origin) at 10 uM incubated for 30 mins in presence of [gamma-33P]ATP by multidrop micro reagent based assay relative to control; values are per cent of control.

The target of test [7] is RAC-alpha serine/threonine-protein kinase (Homo sapiens) (UniProt P31749). Put plainly: Inhibition of PKBalpha (unknown origin) at 10 uM incubated for 30 mins in presence of [gamma-33P]ATP by multidrop micro reagent based assay relative to control; values are per cent of control.
Chain of RAC-alpha serine/threonine-protein kinase (Homo sapiens) (P31749 whole entry): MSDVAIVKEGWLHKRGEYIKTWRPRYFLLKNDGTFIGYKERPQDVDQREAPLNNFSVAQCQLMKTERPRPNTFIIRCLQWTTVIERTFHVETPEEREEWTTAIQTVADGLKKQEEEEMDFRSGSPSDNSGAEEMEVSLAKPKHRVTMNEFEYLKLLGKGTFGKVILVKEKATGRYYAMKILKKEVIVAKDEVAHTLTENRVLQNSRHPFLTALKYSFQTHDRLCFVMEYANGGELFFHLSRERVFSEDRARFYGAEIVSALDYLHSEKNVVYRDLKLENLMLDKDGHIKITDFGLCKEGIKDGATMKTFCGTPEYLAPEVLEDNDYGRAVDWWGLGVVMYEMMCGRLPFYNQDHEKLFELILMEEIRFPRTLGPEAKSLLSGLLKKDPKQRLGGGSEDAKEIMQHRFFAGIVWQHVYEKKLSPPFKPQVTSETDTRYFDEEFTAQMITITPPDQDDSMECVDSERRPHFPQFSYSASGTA
For test [8], the target named is Mitogen-activated protein kinase 1 (Homo sapiens) (UniProt P28482). Put plainly: Inhibition of ERK2 (unknown origin) at 1 uM incubated for 30 mins in presence of [gamma-33P]ATP by multidrop micro reagent based assay relative to control; values are per cent of control.
Chain of Mitogen-activated protein kinase 1 (Homo sapiens) (P28482 whole entry): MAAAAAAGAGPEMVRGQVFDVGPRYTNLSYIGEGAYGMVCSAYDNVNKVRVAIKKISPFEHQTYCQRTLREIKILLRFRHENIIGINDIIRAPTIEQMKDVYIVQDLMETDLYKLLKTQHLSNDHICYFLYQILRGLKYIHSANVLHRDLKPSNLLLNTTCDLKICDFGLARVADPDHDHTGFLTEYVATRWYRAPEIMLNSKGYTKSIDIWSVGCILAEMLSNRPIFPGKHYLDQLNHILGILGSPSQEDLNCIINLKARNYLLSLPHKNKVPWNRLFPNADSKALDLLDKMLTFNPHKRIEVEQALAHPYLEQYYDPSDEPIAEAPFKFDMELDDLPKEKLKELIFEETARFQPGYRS

Broadly, the inhibition is the change of the read-out against control, counted positive when it falls.

Chain of Serine/threonine-protein kinase Nek6 (Homo sapiens) (Q9HC98 whole entry): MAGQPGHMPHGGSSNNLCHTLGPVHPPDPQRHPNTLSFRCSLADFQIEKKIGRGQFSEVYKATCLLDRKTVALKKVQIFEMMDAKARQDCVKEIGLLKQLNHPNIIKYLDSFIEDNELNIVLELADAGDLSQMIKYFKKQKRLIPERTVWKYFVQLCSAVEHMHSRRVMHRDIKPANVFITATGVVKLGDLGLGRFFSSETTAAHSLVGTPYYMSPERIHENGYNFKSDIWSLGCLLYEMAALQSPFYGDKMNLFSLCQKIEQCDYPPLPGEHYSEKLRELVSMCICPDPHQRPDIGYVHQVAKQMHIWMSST

As to `C[C@@H](N)[C@H]1CC[C@H](C(=O)Nc2ccncc2)CC1`, the inhibition in test [1] was 73%. Besides, the residual activity in test [2] was 80%; in test [3], 106%; in test [4], 90%; in test [5] it was 52%; in test [6] it was 69%; in test [7], 56%.
Take `CCn1c(-c2nonc2N)nc2cnc(Oc3cccc(NC(=O)c4ccc(OCCN5CCOCC5)cc4)c3)cc21` [GSK-269962A]: the residual activity in test [8] was found to be 105%.
For the molecule `CC1=C(C(=O)Nc2cc3cn[nH]c3cc2F)C(c2ccc(C(F)(F)F)cc2)CC(=O)N1` (stereo unspecified), the residual activity in test [8] was 94%.
Consider `O=S(=O)(c1cccc2cnccc12)N1CCCNCC1` [FASUDIL], for which the inhibition in test [1] was determined as 73%. The residual activity was 107% in test [2]; 115% in test [3]; 56% in test [4]; 33% in test [5]; 66% in test [6]; 27% in test [7].
